In brackets after ≈: the same amount, converted by molar mass.
Assays:
Format in all cases: functional
[1] = system: Mycobacterium tuberculosis; assay: Antitubercular activity against multi-drug resistant Mycobacterium tuberculosis isolate 16995 after 7 days by Alamar blue assay; details: isolate 16995, 168 h
Procedure, shortened: (§1)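 Inoculum grown to late log phase in Middlebrook 7H9 with 0.2% glycerol, 0.05% Tween 80 and 10% ADC, then washed in PBS, filtered through 8 µm to remove clumps and frozen at -80 °C. Twofold compound dilutions in 7H9-ADC-TG with 2 × 10⁵ CFU per well, 37 °C. Alamar blue and Tween 80 added on day 7, read after 16-24 h (ex 530/em 590 nm). MIC is the lowest concentration giving ≥90% fluorescence reduction versus bacterium-only controls.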

[2] = system: Mycobacterium tuberculosis; assay: Antitubercular activity against multi-drug resistant Mycobacterium tuberculosis isolate 16883 after 7 days by Alamar blue assay; details: isolate 16883, 168 h; procedure, shortened: as §1
[3] = system: Mycobacterium tuberculosis; assay: Antitubercular activity against multi-drug resistant Mycobacterium tuberculosis; procedure, shortened: as §1

Row | SMILES | MIC90 [1] | MIC90 [2] | MIC [3]
1 | O=c1nc(N2CCN(CC3CCCCC3)CC2)sc2c([N+](=O)[O-])cc(C(F)(F)F)cc12 [MACOZINONE] | < 0.016 µg/mL | < 0.016 µg/mL | –
2 | CN(CC1CCCCC1)C1CCN(c2nc(=O)c3cc(C(F)(F)F)cc([N+](=O)[O-])c3s2)CC1 | – | – | 0.016 µg/mL (≈ 0.033 µM)
3 | CO[C@H]1/C=C/O[C@@]2(C)Oc3c(C)c(O)c4c(O)c(c(/C=N/N5CCN(C)CC5)c(O)c4c3C2=O)NC(=O)/C(C)=C\C=C\[C@H](C)[C@H](O)[C@@H](C)[C@@H](O)[C@@H](C)[C@H](OC(C)=O)[C@@H]1C [RIFAMPIN] | > 40 µg/mL | > 40 µg/mL | –
4 | O=c1nc(N2CCC(CN3CCC(C(F)(F)F)CC3)CC2)sc2c([N+](=O)[O-])cc(C(F)(F)F)cc12 | < 0.016 µg/mL | < 0.016 µg/mL | –
5 | NNC(=O)c1ccncc1 [ISONIAZID] | > 40 µg/mL | > 40 µg/mL | –

Source: ChEMBL document CHEMBL4229369, “Design, synthesis and antitubercular evaluation of benzothiazinones containing a piperidine moiety” (Eur J Med Chem, 2018)
